Data from ChEMBL document CHEMBL4041524, “Synthesis and Characterization of a Novel γ-Aminobutyric Acid Type A (GABAA) Receptor Ligand That Combines Outstanding Metabolic Stability, Pharmacokinetics, and Anxiolytic Efficacy” (J Med Chem, 2016).
Calls of active or inactive are those of the source. The rule behind the calls is not given here.

Key:
[1] = Half life in femoral artery/vein cannulated Sprague-Dawley rat at 1 mg/kg, iv administered […] as single dose by LC-MS/MS analysis; assay type: ADME, organism-based; conditions: in vivo
In short: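 Male Sprague-Dawley rats (n = 3 per time point) were dosed 1 mg/kg i.v. or 10 mg/kg i.p. Plasma concentrations were measured at set time points. Clearance, Vdss and T½ came from the i.v. arm, and AUC, Cmax and Tmax from the i.p. arm.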

[2] = Total plasma concentration in Sprague-Dawley rat at 10 mg/kg, ip measured after 4 hrs; assay type: ADME, organism-based
In short: (§1)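 Rats were given 10 mg/kg i.p. (n = 3), and total plasma and brain concentrations were measured at 4 h. Unbound concentrations were calculated as Fu × total concentration, and Kp,uu = Cu,brain/Cu,plasma.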

[3] = target: GABA-A receptor; alpha-5/beta-3/gamma-2 (Homo sapiens) (UniProt P18507+P28472+P31644); experiment: Modulation of recombinant GABA alpha5beta3gamma2 receptor (unknown origin) expressed in Xenopus laevis oocytes assessed as change in GABA-induced EC(3 to 6) current by two-electrode voltage clamp assay; assay type: cell-based
In short: (§2)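 Xenopus laevis oocytes expressing α1, α2, α3 or α5 β3γ2 GABAARs were recorded by two-electrode voltage clamp. Modulation of the GABA EC3-6 current (taken as 100%) was tested at 100 nM, 1 μM and 10 μM in the same cells. Values are mean ± SEM, n = 3–4.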

[4] = Ratio of unbound concentration in Sprague-Dawley rat brain to plasma at 10 mg/kg, ip measured after 4 hrs; assay type: ADME, organism-based; in short: as §1
[5] = target: GABA-A receptor; alpha-3/beta-3/gamma-2 (Homo sapiens) (UniProt P18507+P28472+P34903); experiment: Modulation of recombinant GABA alpha3beta3gamma2 receptor (unknown origin) expressed in Xenopus laevis oocytes assessed as change in GABA-induced EC(3 to 6) current at 100 nM by two-electrode voltage clamp assay; assay type: cell-based; in short: as §2
Mus musculus [6] = experiment: Anxiolytic-like activity in Swiss Webster mouse marble burying model of anxiety assessed as suppression of marble burying activity at 30 mg/kg, ip administered 30 mins prior to test relative to vehicle-control; assay type: functional, organism-based
In short: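 Male NIH Swiss Webster mice (n = 10) received vehicle or compound at 10 or 30 mg/kg i.p. 30 min before marble burying testing. Sedation-like behaviour was noted by observation. Analysis was ANOVA with Dunnett's test vs vehicle.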

Mus musculus [7] = experiment: Toxicity in Swiss mouse assessed as change in motor coordination by measuring number of falls from the rotating rod at 10 mg/kg, ip administered 30 mins prior to testing measured for 2 mins by rotarod test relative to control; assay type: organism-based; conditions: in vivo
In short: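 The same mice used for marble burying were placed on a rotarod at 4 r.p.m. for 2 min. No fall was scored success, one fall partial, and two falls failure.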

[8] = target: T1, GABA-A receptor; alpha-3/beta-3/gamma-2 (Homo sapiens, UniProt P18507+P28472+P34903); experiment: Binding affinity to human GABAA alpha3beta3gamma2 receptor expressed in HEK293 cells assessed as GABA-induced membrane potential change preincubated for 3 mins followed by addition of GABA measured after 3 mins by FLIPR assay; assay type: cell-based
T1 sequence (P18507 whole entry): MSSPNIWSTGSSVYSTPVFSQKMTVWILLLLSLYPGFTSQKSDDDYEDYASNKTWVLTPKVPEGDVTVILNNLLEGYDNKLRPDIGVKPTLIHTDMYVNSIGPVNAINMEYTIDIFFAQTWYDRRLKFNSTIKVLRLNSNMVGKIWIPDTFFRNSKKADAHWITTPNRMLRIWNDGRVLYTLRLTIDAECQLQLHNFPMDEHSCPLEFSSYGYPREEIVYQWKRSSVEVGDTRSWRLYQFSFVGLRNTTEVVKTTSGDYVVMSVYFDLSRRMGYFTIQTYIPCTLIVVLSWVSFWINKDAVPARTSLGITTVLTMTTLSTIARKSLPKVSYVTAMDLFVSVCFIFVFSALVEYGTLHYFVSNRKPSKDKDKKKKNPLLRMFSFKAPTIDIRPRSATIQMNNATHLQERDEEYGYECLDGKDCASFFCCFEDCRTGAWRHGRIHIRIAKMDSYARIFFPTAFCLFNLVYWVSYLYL
T1 sequence (P28472 whole entry): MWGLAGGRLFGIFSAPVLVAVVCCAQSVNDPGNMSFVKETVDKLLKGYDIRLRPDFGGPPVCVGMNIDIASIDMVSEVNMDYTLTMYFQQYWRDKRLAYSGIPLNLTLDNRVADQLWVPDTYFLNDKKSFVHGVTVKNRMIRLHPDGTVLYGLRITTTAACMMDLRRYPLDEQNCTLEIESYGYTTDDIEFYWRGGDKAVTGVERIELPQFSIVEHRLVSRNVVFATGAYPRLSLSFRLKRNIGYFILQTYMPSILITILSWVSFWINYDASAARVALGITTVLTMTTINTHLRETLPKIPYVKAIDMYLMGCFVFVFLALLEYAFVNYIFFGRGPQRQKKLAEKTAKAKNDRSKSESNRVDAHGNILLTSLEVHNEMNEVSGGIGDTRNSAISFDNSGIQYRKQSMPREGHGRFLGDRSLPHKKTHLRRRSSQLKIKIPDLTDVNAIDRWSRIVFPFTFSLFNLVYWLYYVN
T1 sequence (P34903 whole entry): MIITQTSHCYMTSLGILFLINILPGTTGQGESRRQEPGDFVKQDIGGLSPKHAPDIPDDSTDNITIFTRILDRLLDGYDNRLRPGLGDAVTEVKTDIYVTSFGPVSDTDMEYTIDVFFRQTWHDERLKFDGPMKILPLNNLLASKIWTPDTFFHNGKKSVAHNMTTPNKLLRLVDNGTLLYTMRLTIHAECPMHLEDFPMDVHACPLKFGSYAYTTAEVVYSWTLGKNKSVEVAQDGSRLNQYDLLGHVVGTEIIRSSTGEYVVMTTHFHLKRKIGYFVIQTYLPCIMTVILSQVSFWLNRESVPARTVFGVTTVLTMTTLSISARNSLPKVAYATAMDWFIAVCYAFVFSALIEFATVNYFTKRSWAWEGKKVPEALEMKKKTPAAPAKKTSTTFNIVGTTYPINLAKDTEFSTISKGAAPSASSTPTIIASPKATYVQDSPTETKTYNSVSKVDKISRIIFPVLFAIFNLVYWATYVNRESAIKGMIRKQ
In short: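 Stably transfected HEK293T cells expressing α1β3γ2 (n = 2) or α3β3γ2 (n = 1) GABAARs. Membrane potential was read as fluorescence changes on a FLIPR Tetra, and EC50 was derived.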

Rattus norvegicus = experiment: Anxiolytic like activity in water-deprived Sprague-Dawley rat assessed as increase in water drinking time during punished period at 10 mg/kg, po administered 30 mins prior to testing by Vogel conflict test relative to control; assay type: functional
In short: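 Water-deprived male Sprague-Dawley rats (n = 6–8) drank during unpunished and punished periods, with licking suppressed by mild shock in punished periods. Compounds were given 30 min before testing. Analysis was ANOVA with Dunnett's test.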

Plasma = experiment: Unbound plasma concentration in Sprague-Dawley rat at 10 mg/kg, ip measured after 4 hrs; assay type: ADME, organism-based; conditions: in vivo
In short: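 Male Sprague-Dawley rats (n = 3) received 10 mg/kg i.p., and total plasma concentration was measured at 4 h. Fraction unbound in plasma was determined in vitro by equilibrium dialysis with rat plasma protein. Unbound concentration was calculated as fraction unbound × total concentration.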

**Q.** Which half-life [1] does the source give for `C#Cc1ccc2c(c1)C(c1ccccn1)=NCc1c(-c3cnco3)ncn1-2` here?
**A.** 1.4 h

**Q.** And the concentration at 4 h [2]?
**A.** 2130 nM

**Q.** And the Activity [3]?
**A.** Dose-dependent effect

**Q.** What about the “K(p,uu,brain)” value [4] of the same compound?
**A.** 0.66

**Q.** What about the Activity [5] of the same compound?
**A.** 109%

**Q.** And the Activity (Mus musculus [6])?
**A.** Active

**Q.** And the Activity (Mus musculus [7])?
**A.** Toxic

**Q.** What about the EC50 [8] of the same compound?
**A.** 937 nM

**Q.** And the Activity (Rattus norvegicus)?
**A.** 240%

**Q.** What about the “Cp(f)” value (Plasma) of the same compound?
**A.** 552 nM
